According to ChEMBL document CHEMBL4513216, “Probing the Open Global Health Chemical Diversity Library for Multistage-Active Starting Points for Next-Generation Antimalarials” (ACS Infect Dis, 2020):

Assay: Toxicity liver stage against HepG2, at 10uM
Format: cell-based
Design: test concentration 10 uM, cell line HepG2-A16-CD81EGFP
Conditions: human, HepG2-A16-CD81EGFP cells; read-out: INHIBITION
How it was run: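 Uninfected HepG2-A16-CD81EGFP cells, 3 × 10^3 per well, 1536-well, plated on prespotted compound at 10 μM final, parasite-free screening media added to match infected plates; puromycin 10 μM positive, DMSO 0.5% negative; run in parallel with 48 h PbLuc assay at 37 °C, 5% CO2; viability by CellTiter-Glo luminescence, normalized to controls.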

| Structure (SMILES) | cytotoxicity at 10 µM [%] |
| --- | --- |
| CC(C(=O)O)n1nc(C(F)(F)F)c(Cl)c1C1CC1 (stereo not given) | 2.01 |
| Cc1nn(CCC(=O)NC2CCCOC2)c(C)c1C (stereo not given) | 2.06 |
| OCCNc1nccc(-c2c[nH]nc2-c2cccnc2)n1 | -8.22 |
| CCC(=O)NCC(=O)NC(C)c1ccc(OCCC(C)C)cc1 (stereo not given) | 7.89 |
| Cc1ccc(F)cc1S(=O)(=O)NCc1cccnc1N(C)C | 0.716 |
| CN(CCc1cccs1)C(=O)Nc1ccc2c(c1)C(=O)N(C)CC2 | -5.44 |
| OCCN1CCC2(CC1)CC(NCc1ccccn1)c1ccccc1O2 (stereo not given) | 0.98 |
| CCOC(=O)CCn1cnc2onc(-c3cc(OC)ccc3Cl)c2c1=O | -19 |
| CN(C)c1ccc(CNC(=O)Nc2ccc(S(=O)(=O)C(F)F)cc2)cc1 | 9.25 |
| Cc1nc(C(=O)N2CCC(c3nnc(Cn4ccnc4)n3C)CC2)cs1 | -127 |
| Cn1cc(N2CC3(CCN(Cc4nccn4C)C3)CC2=O)cn1 (stereo not given) | -72.8 |
| CCC(CN1CCN(C)CC1)NC(=O)C1(c2cccc(F)c2)CC1 (stereo not given) | 3.54 |
| CCCc1cc(NCc2cc(C)on2)n2nccc2n1 | -6.85 |
| CCCn1nnnc1COc1ccc(C(=O)OC)cc1 | -5.58 |
| CN(C)C1(CNC(=O)C2CCCN2Cc2ccc(F)cc2)CCOCC1 (stereo not given) | 3.25 |
| Cc1ccc(C(=O)N2C[C@@H](OCc3cccnc3)[C@H]3OCCC[C@H]32)o1 | 4.74 |
| Cc1cc(C(=O)N2CCC3(CC2)C(=O)N(C)CCN3CC2CC2)c(C)o1 | -96.5 |
| Cc1cc(C)n(-c2nc(C(=O)NCCS(=O)(=O)N3CCCCC3)cs2)n1 | -10.3 |
| COc1ccc(CNC(=O)NC(C)(CO)C2CC2)c(C(F)(F)F)c1 (stereo not given) | 8.48 |
| CN(Cc1ccco1)[C@@H]1CN(Cc2ccoc2)C[C@@H]2CCCO[C@@H]21 | -1.6 |
| O=C(c1nn(-c2ccccc2F)cc1O)N1CCCC1 | -4.99 |
| Cc1nc(-c2cnn(C)c2)nc2c1CN(C(=O)c1ccc[nH]1)CC2 | 13 |
| c1cncc(C[C@H]2[C@H](N3CCOCC3)CCN2Cc2nccs2)c1 | 8.82 |
| CC(Cc1cccc(Cl)c1)NC(=O)NCc1ncnn1C (stereo not given) | 8.52 |
| Cc1nc(C2CCCN2C(=O)CCCn2cccn2)no1 (stereo not given) | -4.77 |
| CS(=O)(=O)N1Cc2nccn2CC(CN2CCCC2)C1 (stereo not given) | -111 |
| C[S+](C)[c-]1c(=O)[nH]c(=O)n(CCc2ccc(F)cc2)c1=O | 2.86 |

| Structure (SMILES) | cytotoxicity at 10 µM [%] |
| --- | --- |
| Cc1cnc(NCc2csc(C(C)C)n2)nc1-c1cnn(C)c1 | 2.83 |
| O=C(c1cc[nH]n1)N1CCC(Nc2cccnn2)CC1 | -0.529 |
| COc1ccccc1C(=O)N1CCCC1Cn1cc(C)cn1 (stereo not given) | -6.49 |
| CCn1nc(C)c2nnn(CC(=O)Nc3cccc(F)c3)c(=O)c21 | 8.44 |
| Cc1cnccc1-c1cnn(CCNC(=O)C(C)(C)C)c1C1CC1 | -0.459 |
| O=S(=O)(C1CC1)N1CCOC2(CCCN(c3ccccc3)C2)C1 (stereo not given) | -4.54 |
| CC(C)C(Sc1cccs1)C(=O)NCc1cccnc1 (stereo not given) | -5.15 |
| COc1nc2c(cc1C(=O)NCCCc1nnc(N)s1)CCC2 | 4.37 |
| CCC(=O)c1ccc(OCC(=O)NCC2CC(CC)=NO2)cc1 (stereo not given) | -41.7 |
| Cn1ccnc1CN1C[C@@H](F)[C@@H](OCc2nc3cnccc3[nH]2)C1 | 3.39 |
| COCC(c1cccc(C(F)(F)F)c1)N(C)C(=O)c1cc(C)n[nH]1 (stereo not given) | -14.1 |
| CCOC(=O)NC(C(=O)NCc1ccc(N2CCCCC2)nc1)C(C)C (stereo not given) | -6.09 |
| CC(C)(C)n1ncc(NCc2ccccc2)c(Cl)c1=O | 55.8 |
| CCc1c(C)nn(CCNC(=O)Cc2csc(C)n2)c1C | 0.129 |
| Cc1cccc2c1nc1n2[C@@H](CNC(=O)c2ccccn2)COC1 | 6.49 |
| CC(C)(C)n1cc(NC(=O)C2CN(Cc3ccccc3)CCO2)cn1 (stereo not given) | 0.935 |
| CC(C)NC1CCc2c(ccc(=O)n2CCN(C)C)C1 (stereo not given) | -1.7 |
| Cc1nc(CNC(=O)CCN2CCN(c3ccccn3)CC2)oc1C | -4.97 |
| Cc1cnn(CCNCc2ccc(OCc3cccnc3)cc2)c1 | -12.1 |
| COCCn1cncc1CN1CCC(C(C)=O)(c2ccccc2)CC1 | 1.92 |
| Cc1ccccc1OC(C(=O)N1CCC2(CC1)CN(C)C(=O)O2)C(C)C (stereo not given) | -52.4 |
| COc1ccc(NC(=O)NCCCn2nc3ccccn3c2=O)cc1 | -13.3 |
| Cc1ccc(F)cc1C(=O)N1CCN(S(C)(=O)=O)[C@@H](C)C1 | -2.53 |
| CC(C)Nc1ccc2c(c1)C1(CCOCC1)C(=O)N2c1ccsc1 | 11 |
| CN(CCC(N)=O)Cc1cc(Br)cs1 | -0.711 |
| Cc1noc(CCCC(=O)NC(C)c2nnc3n2CCC3)n1 (stereo not given) | 0.259 |
| Fc1cnc(N2CCCn3c(CN4CCOCC4)nnc3C2)nc1 | -138 |

| Structure (SMILES) | cytotoxicity at 10 µM [%] |
| --- | --- |
| OC[C@@H]1CCCN1Cc1cn(C2CCN(C3CCCC3)CC2)nn1 | -3.73 |
| COc1cc(CNC(=O)c2c(C)noc2C(C)C)ccn1 | -7.9 |
| Cc1cccc(N(CCC#N)S(=O)(=O)CC2CCCCO2)c1 (stereo not given) | 6.48 |
| CCC(C)(C)C1CCCN1C(=O)c1coc(S(=O)(=O)NC)c1 (stereo not given) | -13.5 |
| Cc1cc(O)cc(C2CCCN2C(=O)c2ccn(C)n2)n1 (stereo not given) | -2.82 |
| O=C(c1ncccn1)N1C[C@@H]2COC[C@]2(c2nnc(C3CC3)o2)C1 | -1.31 |
| CC[C@H](C)[C@H](NC(=O)Cn1ccc2ccc(F)cc21)C(=O)OC | 4.12 |
| Cn1ccc(C(=O)N2CCCC(Cc3cccc4cccnc34)C2)n1 (stereo not given) | -8.44 |
| COCCN(Cc1nccs1)C(=O)c1cc(-c2ccc(C)s2)n[nH]1 | -8.84 |
| CN(C)C[C@H]1OC[C@@H]2CCN(C(=O)NCc3cccc(F)c3)C[C@@H]21 | 6.98 |
| Fc1ccc(-n2cccn2)c(CN2CCCCC2CCn2ccnc2)c1 (stereo not given) | -11.3 |
| Cn1nnc2c(sc3nc(N4CCOCC4)c4c(c32)CCC4)c1=O | -12.4 |
| Cn1nc(COc2cccnc2)c2c1CCN(CC1CC1)C2 | -97.8 |
| O=C(CCc1ccc(OC(F)(F)F)cc1)N1CCCS1(=O)=O | 3.42 |
| CCN(Cc1ccncc1)CC1(O)CCN(C(=O)c2ccccc2C)C1 (stereo not given) | -22 |
| O=C(CC1CCCC1)NCCS(=O)(=O)N1CCN(c2ccccc2)CC1 | -4.07 |
| CNCc1ccc(OCc2ccc3c(c2)OCCO3)cc1 | 1.61 |
| CN(C)CC(=O)N1Cc2nnn(C)c2C(COCc2ccccn2)C1 (stereo not given) | 9.26 |
| CN(Cc1noc(-c2ccccc2)n1)C(=O)CSc1nnc(N)s1 | 0.712 |
| CC(C)CN1CCC2(CC(C(=O)NCc3cccnc3)=NO2)C1 (stereo not given) | -5.99 |
| Cc1ccc(C(=O)N2C[C@@H](N3CCN(C)CC3)[C@H]3OCCC[C@H]32)cn1 | -113 |
| CC[C@@]1(O)CCN(Cc2cc(C3CCCCC3)no2)C[C@H]1O | -4.18 |
| CC1=Nc2c(c(=O)[nH]n2C2CCOCC2)C(c2cccc(O)c2)S1 (stereo not given) | -6.81 |
| COCCN(C)CCN1CC2(CCN(C3CCCOC3)CC2)OC1=O (stereo not given) | -11 |
| CC(C)Oc1ccc(CN2CCC(Cc3nnc(CO)n3C)CC2)cc1 | 1.24 |
| Cc1nn(C)cc1CN1CCC(C2Nc3ccccc3S(=O)(=O)N2)CC1 (stereo not given) | -2.19 |
